In general, IC50 refers to the concentration at which inhibition is half-maximal.

Experiment [1] is described as follows: Cytotoxicity against folate receptor over-expressing mouse ID8 cells after 72 hrs by MTT assay. The following applies: ID8, 72 h. Type of experiment: functional, cell-based. The method, boiled down:
(§1)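 Adherent monolayers in RPMI-1640 with 5% heat-inactivated FBS, 5% NuSerum and PenStrep, 37 °C, 5% CO2. Seeded 0.5–1.5 × 10^4 cells/well and left to attach overnight, then medium replaced. Compound diluted from DMSO stock to 0.5–5,000 nM final, DMSO ≤1%, 72 h. MTT 0.5 mg/mL for 3 h at 37 °C, formazan dissolved in acidic isopropanol/Triton, A570. IC50 from four-parameter logistic fit.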
In general terms: Tetrazolium dyes change colour on reduction, which living cells bring about.

The subject of experiment [2] is MX1. Kind of experiment: Cytotoxicity against folate receptor over-expressing human MX1 cells after 72 hrs by MTT assay. Type of experiment: functional, cell-based. Particulars: MX1, 72 h. The method in brief: as §1
For experiment [3], the system named is L1210. Kind of experiment: Cytotoxicity against folate receptor over-expressing mouse L1210 cells after 72 hrs by MTT assay. Type of experiment: functional, cell-based. Particulars: L1210, 72 h. The method, boiled down: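 L1210FR cells grown in suspension in supplemented RPMI-1640. Resuspended directly in test solutions, 0.5–5,000 nM final, at 0.5–0.8 × 10^4 cells/well, DMSO ≤1%. Incubated 72 h. MTT 0.5 mg/mL for 3 h at 37 °C, formazan dissolved in 0.1 N HCl/isopropanol with 10% Triton X-100, absorbance at 570 nm. IC50 from four-parameter logistic fit, with standard errors.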

A short description of experiment [4]: Cytotoxicity against folate receptor deficient human WI38 cells after 72 hrs by MTT assay. Type of experiment: functional, cell-based. The following applies: WI-38, 72 h. The method, boiled down: as §1
Experiment [5] has as its system MX1. Kind of experiment: Cytotoxicity against folate receptor over-expressing human MX1 cells incubated for 24 hrs followed by 6 equiv GSH-OEt addition and further incubated for another 48 by MTT assay. Type of experiment: functional, cell-based. Particulars: MX1, 24 h. The method in brief:
(§2)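 After 24 h treatment with the conjugate, glutathione ethyl ester (GSH-OEt, 6 equiv.) was added, followed by a further 48 h, 72 h total. Cells-permeable thiol ester. Compound 0.5–5,000 nM in RPMI-1640 medium. MTT read-out at 570 nm. IC50 from four-parameter logistic fit.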

The test system of experiment [6] is MX1. As to the kind of experiment: Cytotoxicity against folate receptor over-expressing human MX1 cells incubated for 24 hrs followed by 6 equiv GSH addition and further incubated for another 48 by MTT assay. The following applies: MX1, 24 h. Type of experiment: functional, cell-based. The method in brief:
(§3)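 Cells were exposed to the conjugate for 24 h, then reduced glutathione (GSH, 6 equiv.) was added and incubation continued 48 h, 72 h in total. Compound range 0.5–5,000 nM in RPMI-1640 medium, which contains folic acid. Read-out by MTT at 570 nm. IC50 from four-parameter logistic curve.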

The subject of experiment [7] is L1210. Kind of experiment: Cytotoxicity against folate receptor over-expressing mouse L1210 cells incubated for 24 hrs followed by 6 equiv GSH-OEt addition and further incubated for another 48 by MTT assay. Type of experiment: functional, cell-based. Particulars: L1210, 24 h. The method, boiled down:
as §2

In experiment [8] the test system is L1210. As to the kind of experiment: Cytotoxicity against folate receptor over-expressing mouse L1210 cells incubated for 24 hrs followed by 6 equiv GSH addition and further incubated for another 48 by MTT assay. Type of experiment: functional, cell-based. Particulars: L1210, 24 h. The method, boiled down: as §3
In a further experiment the test system is WI-38. As to the kind of experiment: Selectivity index, ratio of IC50 for folate receptor deficient human WI38 cells to IC50 for folate receptor over-expressing mouse ID8 cells.
For experiment [9], the system named is MX1. Kind of experiment: Selectivity index, ratio of IC50 for folate receptor deficient human WI38 cells to IC50 for folate receptor over-expressing human MX1 cells.
The test system of experiment [10] is L1210. Kind of experiment: Selectivity index, ratio of IC50 for folate receptor deficient human WI38 cells to IC50 for folate receptor over-expressing mouse L1210 cells.

As to `CC(=O)O[C@@]12CO[C@@H]1C[C@H](O)[C@@]1(C)C(=O)[C@H](OC(=O)C3CC3)C3=C(C)[C@@H](OC(=O)[C@H](O)[C@H](C=C(C)C)NC(=O)OC(C)(C)C)C[C@@](O)([C@@H](OC(=O)c4ccccc4)[C@H]21)C3(C)C`, the IC50 in experiment [1] is 2.82 nM; in the experiment on MX1 [2], 1.89 nM; with L1210 [3], 2.66 nM; in experiment [4], 4.89 nM.
For the compound `CC(=O)O[C@H]1C(=O)[C@@]2(C)[C@H]([C@H](OC(=O)c3ccccc3)[C@]3(O)C[C@H](OC(=O)[C@H](O)[C@@H](NC(=O)c4ccccc4)c4ccccc4)C(C)=C1C3(C)C)[C@]1(OC(C)=O)CO[C@@H]1C[C@@H]2O` [PACLITAXEL], the IC50 in experiment [1] turned out to be 13.8 nM; with MX1 [2], 5.59 nM; with L1210 [3], 27.6 nM; in experiment [4] it was 55.7 nM.
Regarding `CC(=O)O[C@@]12CO[C@@H]1C[C@H](O)[C@@]1(C)C(=O)[C@H](OC(=O)C3CC3)C3=C(C)[C@@H](OC(=O)[C@H](OC(=O)Cc4ccccc4SSC(C)CCC(=O)NCCCOCCOCCOCCCNC(=O)c4ccc(CC5CCCCCc6c5nnn6CCOCCOCCOCCNC(=O)CC[C@@H](NC(=O)CC[C@@H](NC(=O)c5ccc(NCc6cnc7nc(N)nc(O)c7n6)cc5)C(=O)O)C(=O)N[C@H](CCCNC(=N)N)C(=O)O)cc4)[C@H](C=C(C)C)NC(=O)OC(C)(C)C)C[C@@](O)([C@@H](OC(=O)c4ccccc4)[C@H]21)C3(C)C` (some centres undefined), the half-inhibitory concentration (IC50) in [1] is 2.52 nM; with MX1 [2] it was 3.43 nM; in the experiment with MX1 [5], 2.08 nM; in the experiment on MX1 [6] it was 3.42 nM; in the experiment on L1210 [3], 3.51 nM; in the experiment with L1210 [7], 3.35 nM. Further, the IC50 in the experiment on L1210 [8] was 3.87 nM; in experiment [4] it was over 5000 nM. Further, the “Ratio IC50” value with WI-38, in the experiment with MX1 [9] and in the experiment with L1210 [10] was over 1000 in each case.

The record behind these values is ChEMBL document CHEMBL3399991, “Design, synthesis and biological evaluation of a highly-potent and cancer cell selective folate-taxoid conjugate” (Bioorg Med Chem, 2015).
